PTEN del growth: growth suppressors of cells with PTEN tumor suppressor deletion. HCT116 PTEN-null viability, CellTiter-Glo, 60 h; stronger effect = lower value. viability, % at 10 µM. 1.2% of 140,000 active;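 active means viability at or below a set limit, 4 SD under the median of all tested compounds, cut at about 3.7% in these data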;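 further: PTEN knockout HCT116 line with beta catenin targeted HCT116 as companion control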
Dynein transport: dynein cargo transport inhibition; 3617.4 mouse cells, GR-EGFP nuclear translocation imaging; test concentration mostly 20 µM; stimulated with dexamethasone, 1 µM; stronger effect = lower value; AID 1381; 0.47% of 220,000 active; z-score, hits read low;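 active means plate z-score of nuclear minus cytoplasmic receptor signal below a set negative limit, without overly bright fluorescence or cell loss, cut at about -3.5 in these data, passing the limit was not always enough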;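 further: z-score of nuclear minus cytoplasmic ring GR-EGFP intensity difference per well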
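Buffer or medium: tet-free, stripped-serum medium; reagent: dexamethasone at 1.0 µM final, 30 min; incubation: 48 h induction, 1 h compound, 30 min dex at 37 °C; measured by: formaldehyde fixation, Hoechst nuclear stain, 10x automated fluorescence imaging; read-out: nuclear-to-cytoplasmic GR-EGFP distribution per well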
HCT116 bCat-KO: beta-catenin-lacking colon tumor cell growth suppression; HCT116 beta-catenin knockout viability, CellTiter-Glo, 60 h; stronger effect = lower value; viability, % at 10 µM; 1.5% of 140,000 active; AID 818;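 active means viability at or under a set limit, the compound median less 4 SD, cut at about 6% in these data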;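 further: 0% = Hyamine 1622 control at 20 µM and 100% = untreated cell control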
Autophagy mod: autophagy modulation, high-content screen. calls only at 10 µM (by protocol). 0.98% of 190,000 active. MEF GFP-LC3 puncta imaging; test concentration mostly 10 µM;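 active means percentage of spot-positive cells more than 3 SD above its plate mean, without a fluorescence outlier flag or 80% toxicity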;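 further: spot-positive cell cutoff set from DMSO-treated cells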
L major viab: inhibitors of Leishmania major promastigote growth. Leishmania major promastigotes, resazurin fluorescence viability. inhibition, % at 10 µM. 9% of 200,000 active. AID 1063; in the data active means inhibition above about 50%;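 further: promastigotes grown with compound for 44 hours at 28 °C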
* marks the source's active call; other numbers are inactive results; i = inactive; x = no result given; + = active, no number. An excerpt weighted towards active compounds, which were near 9.2% of everything screened.

SMILES	PTEN del growth	Dynein transport	HCT116 bCat-KO	Autophagy mod	L major viab
CCN1CCN(C(=O)CCCn2c(C)c3cnn(-c4ccccc4)c(=O)c3c2C)CC1	98	-0.018	96	i	69*
COc1ccc(C2(CNC(=O)c3cc([N+](=O)[O-])cc([N+](=O)[O-])c3)CCCC2)cc1OC	79	-0.45	79	i	100*
O=C(c1cc2ccccc2oc1=O)N(Cc1ccco1)CC1CCCO1 (stereo not drawn)	85	-0.12	89	i	-6
COc1ccc2[nH]c3c(c2c1)CCNC3C1CC=C(C)CC1 (stereo not drawn)	x	-0.089	x	+	6
COc1cccc(C2CC(c3ccc(Cl)cc3)Nc3nc(N)nn32)c1 (stereo not drawn)	82	0.33	88	i	-9
CSc1cccc(NC(=O)CSc2ccc(C)cc2)c1	110	0.32	100	i	-2
COC(=O)C1=C(C)N(Cc2ccco2)C(=O)N[C@@H]1c1cccc(C(F)(F)F)c1	0.7*	0.45	0.7*	i	21
CCOC(=O)c1sc2c(c1C)C(c1cccs1)C1=C(CCCC1=O)N2 (stereo not drawn)	86	-0.084	68	i	64*
COCCN(CC(=O)NCc1ccccc1)C(=O)CCC(=O)Nc1ccccn1	98	-0.29	103	i	-3
CCc1ccc2[nH]c(=O)c(CN(Cc3ccc4c(c3)OCO4)Cc3nnnn3C3CCCC3)cc2c1	27	1.3	40	i	97*
O=C(Nc1ccccc1C(F)(F)F)c1ncn[nH]1	x	0.65	x	x	x
COc1ccc(N2CCN(C(c3ccccc3OC)c3nnnn3C3CCCC3)CC2)cc1 (stereo not drawn)	83	0.74	87	i	59*
CN1CCN(C(=S)c2cn(Cc3cccc(F)c3)c3ccccc23)CC1	x	-0.25	x	i	23
CCCC(C)NC(=O)c1ccc(C2SCC(=O)N2Cc2ccco2)cc1 (stereo not drawn)	100	2	93	i	0
O=C(NCCCN1CCOCC1)c1sc2ccccc2c1Cl	x	0.78	x	i	80*
CCOC(=O)C1=C(C)N=C2c3ccccc3C(=O)C2C1c1ccc(Cl)cc1 (stereo not drawn)	47	-1.7	67	i	96*
O=C1c2cnc3nc(SCc4cccc(Cl)c4)nn3c2CC2c3ccccc3CCN12 (stereo not drawn)	61	0.67	59	i	56*
COc1ccc(C2(CNC(C)=O)CCCC2)cc1OC	91	0.69	94	i	-3
CCOC(=O)c1ccc(/C=C2/C=C(c3ccccc3)N(c3ccc(Cl)c(C(=O)O)c3)C2=O)cc1	11	-1.7	11	i	-3
COC(=O)C1=C(C)N(C2CCCCC2)C(=O)/C1=C\c1cccs1	x	0.065	x	i	27
Cc1c(N=Cc2cc(Br)cc(Br)c2O)cccc1C(=O)O	102	1.1	92	i	9
O=C(O)c1c(-c2ccccc2)c(-c2ccccc2)nc2ccccc12	x	0.34	x	i	-4
CCNCc1cc([N+](=O)[O-])ccc1OCC	x	0.63	x	i	-2
O=C(N/N=C1\CCCc2ccccc21)c1ccc([N+](=O)[O-])cc1	74	-1.5	97	i	69*
COC(=O)c1cc2cc(NS(=O)(=O)c3ccc(C)cc3)ccc2s1	88	-0.3	96	i	100*
SMILES	PTEN del growth	Dynein transport	HCT116 bCat-KO	Autophagy mod	L major viab
Cc1cc(C(=O)CN2C(=O)NC(c3ccccc3)(c3ccccc3)C2=O)c(C)n1Cc1ccco1	68	-0.5	65	i	52*
Cc1ccc(S(=O)(=O)NNC(=O)CCCCC(=O)NNS(=O)(=O)c2ccc(C)cc2)cc1	x	-1.4	x	i	-3
Cc1cc(C)c(Cn2cnc(-c3ccc([N+](=O)[O-])cc3)c2)c(C)c1	53	0.1	58	i	1
COC(=O)C/C=C/[C@@H](C)[C@@H](/C=N/OC[C@H]1O[C@H](c2ccccc2)C=C[C@@H]1Oc1ccc(OC)cc1)OC	65	-0.65	60	i	10
Cc1ccc(C(C)C)c(OCC(O)CN2CCN(CCO)CC2)c1 (stereo not drawn)	100	0.73	95	i	1
CCOc1ccccc1C(=O)Nc1cc(Cl)ccc1O	66	0.72	57	i	79*
O=C(NC(Cc1ccc(F)cc1)C(=O)O)c1ccccc1 (stereo not drawn)	97	-0.36	96	i	70*
OCC1(Cc2cccc(C(F)(F)F)c2)CCN(Cc2cc(F)cc(F)c2)CC1	x	1.1	x	i	86*
CCCCc1ccc(NC(=S)NCc2cccc(OC)c2)cc1	x	1.1	x	i	10
CCCCCC(=O)NN=C1CCN(Cc2ccccc2)CC1	85	0.007	81	i	-4
c1ccc(Cn2nnc3c(N4CCCCCC4)ncnc32)cc1	33	-0.32	36	x	6
Cc1ccc(-c2noc(CSc3nnc(Cc4ccccc4)n3-c3cccc(C)c3)n2)cc1	66	-0.66	66	i	80*

Bioassay records (PubChem BioAssay)
